In ChEMBL document CHEMBL1275477, “Discovery and characterization of QPT-1, the progenitor of a new class of bacterial topoisomerase inhibitors” (Antimicrob Agents Chemother, 2008):
pIC50: −log10 of the molar value. Converted amounts (≈) assume the structure as drawn.

Experiments:
[1] = tested on: Staphylococcus aureus; experiment: Antibacterial activity against methicillin-susceptible Staphylococcus aureus UC9218 by broth microdilution method; assay type: functional
Method in brief: (§1)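 Broth microdilution MIC following National Committee for Clinical Laboratory Standards methods. Plasmid-borne GyrB in transformed S. aureus strains was overexpressed by adding 100 ng/ml doxycycline.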

[2] = tested on: Staphylococcus aureus; experiment: Antibacterial activity against Staphylococcus aureus UC9218 by broth microdilution method in presence of 25% serum; assay type: functional; method in brief: as §1
[3] = tested on: Staphylococcus aureus; experiment: Antibacterial activity against Staphylococcus aureus UC9218 by broth microdilution method in presence of 50% serum; assay type: functional; method in brief: as §1
[4] = tested on: Staphylococcus aureus; experiment: Antibacterial activity against methicillin and ciprofloxacin-resistant Staphylococcus aureus UC12673 by broth microdilution method; assay type: functional; method in brief: as §1
[5] = tested on: Staphylococcus aureus; experiment: Antibacterial activity against methicillin-resistant Staphylococcus aureus UC9213 by broth microdilution method; assay type: functional; method in brief: as §1
[6] = tested on: Staphylococcus aureus; experiment: Antibacterial activity against Staphylococcus aureus RN4220 by broth microdilution method; assay type: functional; method in brief: as §1
[7] = tested on: Staphylococcus aureus; experiment: Antibacterial activity against norA-deficient Staphylococcus aureus RN4220 by broth microdilution method; assay type: functional; method in brief: as §1
[8] = tested on: Staphylococcus epidermidis; experiment: Antibacterial activity against methicillin and ciprofloxacin-resistant Staphylococcus epidermidis UC12084 by broth microdilution method; assay type: functional; method in brief: as §1
[9] = tested on: Streptococcus pneumoniae; experiment: Antibacterial activity against Streptococcus pneumoniae UC9912 by broth microdilution method; assay type: functional; method in brief: as §1
[10] = tested on: Streptococcus pneumoniae; experiment: Antibacterial activity against Streptococcus pneumoniae UC15142 by broth microdilution method; assay type: functional; method in brief: as §1
[11] = tested on: Streptococcus pyogenes; experiment: Antibacterial activity against Streptococcus pyogenes UC152 by broth microdilution method; assay type: functional; method in brief: as §1
[12] = tested on: Enterococcus faecalis; experiment: Antibacterial activity against Enterococcus faecalis UC9217 by broth microdilution method; assay type: functional; method in brief: as §1
[13] = tested on: Enterococcus faecium; experiment: Antibacterial activity against Enterococcus faecium UC12712 by broth microdilution method; assay type: functional; method in brief: as §1
[14] = tested on: Haemophilus influenzae; experiment: Antibacterial activity against Haemophilus influenzae UC30063 by broth microdilution method; assay type: functional; method in brief: as §1
[15] = tested on: Haemophilus influenzae; experiment: Antibacterial activity against acrAB-deficient Haemophilus influenzae 31809 by broth microdilution method; assay type: functional; method in brief: as §1
[16] = tested on: Moraxella catarrhalis; experiment: Antibacterial activity against Moraxella catarrhalis UC3067 by broth microdilution method; assay type: functional; method in brief: as §1
[17] = tested on: Escherichia coli; experiment: Antibacterial activity against Escherichia coli UC6674 by broth microdilution method; assay type: functional; method in brief: as §1
[18] = tested on: Escherichia coli; experiment: Antibacterial activity against acrAB-deficient Escherichia coli UC31701 by broth microdilution method; assay type: functional; method in brief: as §1
[19] = tested on: Escherichia coli; experiment: Antibacterial activity against tolC-deficient Escherichia coli UC31708 by broth microdilution method; assay type: functional; method in brief: as §1
[20] = tested on: Staphylococcus aureus; experiment: Antimicrobial activity against Staphylococcus aureus 286607-R1 by broth microdilution method; assay type: functional; method in brief: as §1
[21] = tested on: Staphylococcus aureus; experiment: Antimicrobial activity against Staphylococcus aureus 286607-R1 harboring wild type gyrB by broth microdilution method; assay type: functional; method in brief: as §1
[22] = tested on: Staphylococcus aureus; experiment: Antimicrobial activity against Staphylococcus aureus RN4220 expressing gyrB D437N mutant gene by broth microdilution method; assay type: functional; method in brief: as §1
[23] = tested on: Staphylococcus aureus; experiment: Antimicrobial activity against methicillin-resistant Staphylococcus aureus SUAR 1015-01 harboring gyrA S84L, parC S80F and parE S189R mutant gene by broth microdilution method; assay type: functional; method in brief: as §1
[24] = tested on: Staphylococcus aureus; experiment: Antimicrobial activity against Staphylococcus aureus COL harboring gyrB V28A mutant gene by broth microdilution method; assay type: functional; method in brief: as §1
[25] = tested on: Staphylococcus aureus; experiment: Antimicrobial activity against Staphylococcus aureus MW2 harboring parC R400C mutant gene by broth microdilution method; assay type: functional; method in brief: as §1
[26] = tested on: Staphylococcus aureus; experiment: Antimicrobial activity against Staphylococcus aureus USA200 harboring […] S84L and parC R400C mutant gene by broth microdilution method; assay type: functional; method in brief: as §1
[27] = tested on: Staphylococcus aureus; experiment: Antibacterial activity against Staphylococcus aureus ATCC 29213 by broth microdilution method; assay type: functional; method in brief: as §1
[28] = tested on: Staphylococcus aureus; experiment: Antibacterial activity against ciprofloxacin-resistant Staphylococcus aureus ATCC 29213 by broth microdilution method; assay type: functional; method in brief: as §1
[29] = tested on: Staphylococcus aureus; experiment: Antibacterial activity against quinoline pyrimidine trione-resistant Staphylococcus aureus ATCC 29213 by broth microdilution method; assay type: functional; method in brief: as §1
[30] = tested on: Staphylococcus aureus; experiment: Antibacterial activity against methicillin-susceptible Staphylococcus aureus by broth microdilution method; assay type: functional; method in brief: as §1
[31] = tested on: Staphylococcus aureus; experiment: Antibacterial activity against methicillin-resistant Staphylococcus aureus by broth microdilution method; assay type: functional; method in brief: as §1
[32] = tested on: Staphylococcus aureus; experiment: Antibacterial activity against ciprofloxacin-resistant Staphylococcus aureus by broth microdilution method; assay type: functional; method in brief: as §1
[33] = tested on: Streptococcus pneumoniae; experiment: Antibacterial activity against Streptococcus pneumoniae by broth microdilution method; assay type: functional; method in brief: as §1
[34] = tested on: Streptococcus pneumoniae; experiment: Antibacterial activity against ciprofloxacin-resistant Streptococcus pneumoniae by broth microdilution method; assay type: functional; method in brief: as §1
[35] = Inhibition of Escherichia coli DNA gyrase by gel electrophoresis
[36] = Inhibition of Escherichia coli DNA topoisomerase 4 by gel electrophoresis
[37] = Inhibition of human DNA topoisomerase 4 by gel electrophoresis
[38] = tested on: Staphylococcus aureus; experiment: Antibacterial activity against methicillin-resistant Staphylococcus aureus UC9213 in orally dosed lethal systemic CF-1 mouse infection model; assay type: functional; settings: UC9213, po
Method in brief: (§2)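 Lethal systemic infection in female CF-1 mice (20 g), infected intraperitoneally with enough bacteria to kill 90–100% of untreated mice. Thawed cultures were suspended in brain heart infusion broth with 4% (wt/vol) dried brewer's yeast. Drug given orally or subcutaneously at 1 and 5 h postinfection, at five or more dose levels, six mice per level. Survival followed for 1 week; ED50 by probit analysis.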

[39] = tested on: Staphylococcus aureus; experiment: Antibacterial activity against methicillin-resistant Staphylococcus aureus UC9213 infected in subcutaneously dosed lethal systemic CF-1 mouse infection model; assay type: functional; settings: UC9213, sc; method in brief: as §2
[40] = tested on: Mus musculus; experiment: Toxicity in lethal systemic CF-1 mouse infection model assessed as adverse effects at 200 mg/kg, po; assay type: organism-based; set-up: dose 200 mg/kg, route oral; settings: in vivo
[41] = Half life in lethal systemic CF-1 mouse infection model at 21.6 mg/kg, iv; assay type: ADME, organism-based; set-up: dose 21.6 mg/kg, route intravenous; settings: in vivo
Method in brief: (§3)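 Mouse pharmacokinetics: single dose in 0.2 ml, given orally (pH 4.5 acetate-buffered 20% DMSO–methylcellulose suspension) or intravenously (20% hydroxypropyl beta-cyclodextrin, pH 7 phosphate buffer). Plasma sampled to 480 min: iv at 0, 2, 15, 30, 60, 120, 240, 480 min; oral at 0, 20, 30, 60, 120, 240, 360, 480 min. Three mice per time point; mean concentration–time data analysed noncompartmentally.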

[42] = Cmax in lethal systemic CF-1 mouse infection model at 21.6 mg/kg, iv; assay type: ADME, organism-based; set-up: dose 21.6 mg/kg, route intravenous; settings: in vivo; method in brief: as §3
[43] = AUC (0 to infinity) in lethal systemic CF-1 mouse infection model at 21.6 mg/kg, iv; assay type: ADME, organism-based; set-up: time infinity, dose 21.6 mg/kg, route intravenous; settings: in vivo; method in brief: as §3
[44] = Volume of distribution at steady state in lethal systemic CF-1 mouse infection model at 21.6 mg/kg, iv; assay type: ADME, organism-based; set-up: dose 21.6 mg/kg, route intravenous; settings: in vivo, read-out: Vdss
[45] = Clearance in lethal systemic CF-1 mouse infection model at 21.6 mg/kg, iv; assay type: ADME, organism-based; set-up: dose 21.6 mg/kg, route intravenous; settings: in vivo; method in brief: as §3
[46] = Half life in lethal systemic CF-1 mouse infection model at 20.3 mg/kg, po; assay type: ADME, organism-based; set-up: dose 20.3 mg/kg, route oral; settings: in vivo; method in brief: as §3
[47] = Cmax in lethal systemic CF-1 mouse infection model at 20.3 mg/kg, po; assay type: ADME, organism-based; set-up: dose 20.3 mg/kg, route oral; settings: in vivo; method in brief: as §3
[48] = AUC (0 to infinity) in lethal systemic CF-1 mouse infection model at 20.3 mg/kg, po; assay type: ADME, organism-based; set-up: dose 20.3 mg/kg, route oral, time infinity; settings: in vivo; method in brief: as §3
[49] = Tmax in lethal systemic CF-1 mouse infection model at 20.3 mg/kg, po; assay type: ADME, organism-based; set-up: dose 20.3 mg/kg, route oral; settings: in vivo; method in brief: as §3
[50] = Oral bioavailability in lethal systemic CF-1 mouse infection model at 20.3 mg/kg, po; assay type: ADME, organism-based; settings: in vivo; method in brief: as §3

CC1CN2c3ccc([N+](=O)[O-])cc3CC3(C(=O)NC(=O)NC3=O)C2C(C)O1 (racemic)
MIC [1]: 1 µg/mL (≈ 2.67 µM) | MIC [2]: 2 µg/mL | MIC [3]: 4 µg/mL | MIC [4]: 1 µg/mL (≈ 2.67 µM) | MIC [5]: 1 µg/mL (≈ 2.67 µM) | MIC [6]: 1 µg/mL (≈ 2.67 µM) | MIC [7]: 1 µg/mL (≈ 2.67 µM) | MIC [8]: 1 µg/mL (≈ 2.67 µM) | MIC [9]: 4 µg/mL (≈ 10.7 µM) | MIC [10]: 4 µg/mL (≈ 10.7 µM) | MIC [11]: 2 µg/mL (≈ 5.34 µM) | MIC [12]: 4 µg/mL (≈ 10.7 µM) | MIC [13]: 8 µg/mL (≈ 21.4 µM) | MIC [14]: 0.5 µg/mL (≈ 1.34 µM) | MIC [15]: < 0.06 µg/mL | MIC [16]: 2 µg/mL (≈ 5.34 µM) | MIC [17]: 4 µg/mL (≈ 10.7 µM) | MIC [18]: 0.125 µg/mL (≈ 0.334 µM) | MIC [19]: < 0.06 µg/mL | MIC [20]: 16 µg/mL (≈ 42.7 µM) | MIC [21]: 4 µg/mL (≈ 10.7 µM) | MIC [22]: 1 µg/mL (≈ 2.67 µM) | MIC [23]: 0.5 µg/mL (≈ 1.34 µM) | MIC [24]: 1 µg/mL (≈ 2.67 µM) | MIC [25]: 1 µg/mL (≈ 2.67 µM) | MIC [26]: 1 µg/mL (≈ 2.67 µM) | MIC [27]: 1 µg/mL (≈ 2.67 µM) | MIC [28]: 1 µg/mL (≈ 2.67 µM) | MIC [29]: 8 µg/mL (≈ 21.4 µM) | MIC50 [30]: 1 µg/mL (≈ 2.67 µM) | MIC90 [30]: 1 µg/mL (≈ 2.67 µM) | MIC [31]: 1 µg/mL (≈ 2.67 µM) | MIC50 [31]: 1 µg/mL (≈ 2.67 µM) | MIC90 [31]: 2 µg/mL (≈ 5.34 µM) | MIC50 [32]: 1 µg/mL (≈ 2.67 µM) | MIC90 [32]: 1 µg/mL (≈ 2.67 µM) | MIC50 [33]: 4 µg/mL (≈ 10.7 µM) | MIC90 [33]: 8 µg/mL (≈ 21.4 µM) | MIC50 [34]: 4 µg/mL (≈ 10.7 µM) | MIC90 [34]: 8 µg/mL (≈ 21.4 µM) | pIC50 [35]: 5.05 | pIC50 [36]: 4.52 | pIC50 [37]: 3.70 | ED50 [38]: 19.5 mg/kg | ED50 [39]: 12.5 mg/kg | Activity [40]: Non-toxic | half-life [41]: 73.2 min | Cmax [42]: 15700 ng/mL | AUC(0-inf) [43]: 31000 ng·h/mL | Vd [44]: 0.623 L/kg | clearance [45]: 11.6 mL/min/kg | half-life [46]: 55.6 min | Cmax [47]: 15700 ng/mL | AUC(0-inf) [48]: 27600 ng·h/mL | Tmax [49]: 1 h | bioavailability [50]: 94.7%
